Columns and labels:
Format in all cases: biochemical
[1] = biological target: T1, ADAM10 (Homo sapiens, UniProt O14672); assay: Selectivity testing against zinc metalloproteases: ADAM10; settings: read-out: IC50 ADAM10; n = 3 Mean ± SD
T1 sequence (O14672 214-748): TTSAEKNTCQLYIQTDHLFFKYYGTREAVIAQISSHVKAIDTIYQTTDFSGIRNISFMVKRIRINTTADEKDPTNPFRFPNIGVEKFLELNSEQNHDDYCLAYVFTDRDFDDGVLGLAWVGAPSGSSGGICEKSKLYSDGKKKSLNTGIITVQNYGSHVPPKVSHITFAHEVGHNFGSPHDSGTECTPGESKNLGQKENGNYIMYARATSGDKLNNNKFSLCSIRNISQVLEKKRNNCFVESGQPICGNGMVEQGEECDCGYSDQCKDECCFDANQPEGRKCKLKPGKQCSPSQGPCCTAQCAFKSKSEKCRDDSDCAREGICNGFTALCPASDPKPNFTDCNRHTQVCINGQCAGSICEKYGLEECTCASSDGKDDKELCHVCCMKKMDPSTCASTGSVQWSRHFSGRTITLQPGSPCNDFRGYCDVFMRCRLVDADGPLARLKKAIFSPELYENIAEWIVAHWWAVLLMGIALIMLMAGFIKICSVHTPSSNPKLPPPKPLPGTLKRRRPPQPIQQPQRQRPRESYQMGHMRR

[2] = biological target: T2, meprin α (Homo sapiens, UniProt Q16819); assay: Meprin α HTS FRET assay, dose response; settings: read-out: IC50 Meprin α; selectivity testing; n = 3 Mean ± SD
T2 sequence (Q16819 66-653 limits assumed): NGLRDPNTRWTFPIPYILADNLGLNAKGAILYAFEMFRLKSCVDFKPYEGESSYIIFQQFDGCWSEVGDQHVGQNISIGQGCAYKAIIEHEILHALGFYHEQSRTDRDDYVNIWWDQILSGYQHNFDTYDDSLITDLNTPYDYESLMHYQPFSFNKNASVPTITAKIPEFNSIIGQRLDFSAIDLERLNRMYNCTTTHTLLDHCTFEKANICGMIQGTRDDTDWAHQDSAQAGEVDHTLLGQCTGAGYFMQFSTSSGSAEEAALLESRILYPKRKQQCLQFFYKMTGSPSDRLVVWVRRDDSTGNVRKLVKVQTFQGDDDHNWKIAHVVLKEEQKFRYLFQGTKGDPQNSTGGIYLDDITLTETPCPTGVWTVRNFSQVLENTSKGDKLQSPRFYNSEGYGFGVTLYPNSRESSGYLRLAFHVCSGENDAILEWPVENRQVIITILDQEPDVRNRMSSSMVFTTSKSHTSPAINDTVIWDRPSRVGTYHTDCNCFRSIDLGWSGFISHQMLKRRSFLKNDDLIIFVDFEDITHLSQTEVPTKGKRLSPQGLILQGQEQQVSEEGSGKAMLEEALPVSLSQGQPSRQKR
Summary of the method: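 Recombinant human Strep-tagged meprin α was expressed in baculovirus-infected BTI-TN-5B1-4 cells, trypsin-activated, then freed of trypsin. It was used as a 2x solution at 2.6 nM in 50 mM Hepes, 0.01% Brij-35, pH 7.5. Test compound was pre-incubated 30 min at RT, then 2x (MCA)-YVADAPK-(K-ε-DNP) at 20 μM was added for 1 h at RT. Read at ex 324/em 393 nm. 3-fold dilutions in quadruplicate; 4-parameter fit; 0.1% or 1.0% DMSO.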

[3] = biological target: MMP-13 (Homo sapiens, UniProt P45452); assay: Selectivity testing against zinc metalloproteases: MMP-13; settings: read-out: IC50 MMP-13; n = 3 Mean ± SD
[4] = biological target: T3, meprin β (Homo sapiens, UniProt Q16820); assay: Meprin β LOPAC pilot screen; settings: 18 μM
T3 sequence (Q16820 62-614 limits assumed): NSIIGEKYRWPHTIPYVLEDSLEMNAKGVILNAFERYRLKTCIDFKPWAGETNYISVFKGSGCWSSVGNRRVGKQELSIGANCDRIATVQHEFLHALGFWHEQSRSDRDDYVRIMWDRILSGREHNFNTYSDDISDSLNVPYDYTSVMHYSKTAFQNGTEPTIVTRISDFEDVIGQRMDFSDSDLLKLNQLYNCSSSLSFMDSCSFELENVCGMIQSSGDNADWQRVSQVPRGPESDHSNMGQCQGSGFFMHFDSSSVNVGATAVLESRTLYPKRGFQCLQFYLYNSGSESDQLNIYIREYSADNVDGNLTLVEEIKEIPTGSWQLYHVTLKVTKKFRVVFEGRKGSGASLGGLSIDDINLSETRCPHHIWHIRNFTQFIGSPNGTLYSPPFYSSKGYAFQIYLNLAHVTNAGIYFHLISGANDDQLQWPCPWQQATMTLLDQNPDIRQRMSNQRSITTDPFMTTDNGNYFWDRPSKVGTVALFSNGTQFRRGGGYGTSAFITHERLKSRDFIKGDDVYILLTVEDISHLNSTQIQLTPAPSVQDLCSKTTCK

[5] = biological target: T4, MMP-2 (Homo sapiens, UniProt P08253); assay: Selectivity testing against zinc metalloproteases: MMP-2; settings: read-out: IC50 MMP-2; n = 3 Mean ± SD
T4 sequence (P08253 110-660): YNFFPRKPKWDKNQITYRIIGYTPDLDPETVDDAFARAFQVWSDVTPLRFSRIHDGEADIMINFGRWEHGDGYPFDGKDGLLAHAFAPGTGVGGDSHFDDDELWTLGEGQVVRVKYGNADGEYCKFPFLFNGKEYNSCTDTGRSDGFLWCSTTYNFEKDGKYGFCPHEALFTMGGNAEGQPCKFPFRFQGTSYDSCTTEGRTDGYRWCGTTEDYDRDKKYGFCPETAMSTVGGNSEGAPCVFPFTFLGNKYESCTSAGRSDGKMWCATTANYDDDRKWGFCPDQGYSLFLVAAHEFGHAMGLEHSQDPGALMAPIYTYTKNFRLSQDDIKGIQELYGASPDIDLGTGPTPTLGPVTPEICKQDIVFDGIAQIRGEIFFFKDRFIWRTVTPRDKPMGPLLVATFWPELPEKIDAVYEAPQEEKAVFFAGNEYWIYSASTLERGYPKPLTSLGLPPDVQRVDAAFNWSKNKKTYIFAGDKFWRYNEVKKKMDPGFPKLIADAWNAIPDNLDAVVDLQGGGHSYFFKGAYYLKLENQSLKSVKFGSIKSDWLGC

[6] = biological target: T3, meprin β; assay: Meprin β HTS FRET assay, dose response; settings: dose response experiment, data not shown
Summary of the method: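 Trypsin-activated meprin β (trypsin removed on immobilized ovomucoid) in 50 mM Hepes, 0.01% Brij-35, pH 7.5, added as 2x (0.15 nM) solution. Pin-transferred inhibitor was preincubated 30 min at RT. 2x (20 μM) (MCA)-EDEDED-(K-ε-DNP) was then added, run 1 h at RT, and read at ex 324/em 393 nm. A 3-fold dilution series was run in quadruplicate, and % inhibition was fitted with a 4-parameter equation. DMSO final was 0.1% or 1.0%.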

[7] = biological target: MMP-9 (Homo sapiens, UniProt P14780); assay: Selectivity testing against zinc metalloproteases: MMP-9; settings: read-out: IC50 MMP-9; n = 3 Mean ± SD
MMP-9, sequence (P14780 94-707, species assumed): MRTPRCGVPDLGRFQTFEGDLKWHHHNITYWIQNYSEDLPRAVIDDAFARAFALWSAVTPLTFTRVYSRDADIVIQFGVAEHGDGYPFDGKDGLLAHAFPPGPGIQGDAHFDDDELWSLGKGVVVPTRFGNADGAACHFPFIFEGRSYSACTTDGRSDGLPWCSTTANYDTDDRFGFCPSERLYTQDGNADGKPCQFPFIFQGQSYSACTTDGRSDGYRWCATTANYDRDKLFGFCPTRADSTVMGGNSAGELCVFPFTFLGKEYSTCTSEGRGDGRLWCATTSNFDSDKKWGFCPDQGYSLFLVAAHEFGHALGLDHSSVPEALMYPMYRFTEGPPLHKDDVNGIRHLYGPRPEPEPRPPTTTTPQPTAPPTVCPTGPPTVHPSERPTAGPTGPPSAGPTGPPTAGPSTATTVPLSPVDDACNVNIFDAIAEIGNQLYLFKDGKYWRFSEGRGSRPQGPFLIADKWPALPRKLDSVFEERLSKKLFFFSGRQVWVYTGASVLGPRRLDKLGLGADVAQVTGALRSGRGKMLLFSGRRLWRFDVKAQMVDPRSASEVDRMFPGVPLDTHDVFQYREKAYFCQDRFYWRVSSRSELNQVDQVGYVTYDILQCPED

[8] = biological target: ADAM17 (Homo sapiens, UniProt P78536); assay: Selectivity testing against zinc metalloproteases: ADAM17; settings: read-out: IC50 ADAM17; n = 3 Mean ± SD
ADAM17, sequence (P78536 215-824, species assumed): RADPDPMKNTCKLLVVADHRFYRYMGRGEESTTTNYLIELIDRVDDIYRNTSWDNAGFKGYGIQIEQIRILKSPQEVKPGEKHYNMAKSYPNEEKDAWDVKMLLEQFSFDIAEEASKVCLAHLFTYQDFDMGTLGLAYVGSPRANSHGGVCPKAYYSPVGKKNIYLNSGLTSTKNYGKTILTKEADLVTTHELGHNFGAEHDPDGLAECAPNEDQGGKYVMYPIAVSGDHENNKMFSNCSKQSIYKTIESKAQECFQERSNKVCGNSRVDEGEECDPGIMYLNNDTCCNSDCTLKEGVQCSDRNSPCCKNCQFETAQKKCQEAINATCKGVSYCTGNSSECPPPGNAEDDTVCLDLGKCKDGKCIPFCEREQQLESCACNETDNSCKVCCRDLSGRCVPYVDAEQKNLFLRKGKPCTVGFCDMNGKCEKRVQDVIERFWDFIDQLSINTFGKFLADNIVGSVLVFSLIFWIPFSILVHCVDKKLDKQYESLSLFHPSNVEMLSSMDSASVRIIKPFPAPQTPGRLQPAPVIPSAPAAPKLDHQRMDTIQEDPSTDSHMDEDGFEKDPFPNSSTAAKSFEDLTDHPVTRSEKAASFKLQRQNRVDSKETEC

[9] = biological target: T5, MMP-1 (Homo sapiens, UniProt P03956); assay: Selectivity testing against zinc metalloproteases: MMP-1; settings: read-out: IC50 MMP-1; n = 3 Mean ± SD
T5 sequence (P03956 100-469): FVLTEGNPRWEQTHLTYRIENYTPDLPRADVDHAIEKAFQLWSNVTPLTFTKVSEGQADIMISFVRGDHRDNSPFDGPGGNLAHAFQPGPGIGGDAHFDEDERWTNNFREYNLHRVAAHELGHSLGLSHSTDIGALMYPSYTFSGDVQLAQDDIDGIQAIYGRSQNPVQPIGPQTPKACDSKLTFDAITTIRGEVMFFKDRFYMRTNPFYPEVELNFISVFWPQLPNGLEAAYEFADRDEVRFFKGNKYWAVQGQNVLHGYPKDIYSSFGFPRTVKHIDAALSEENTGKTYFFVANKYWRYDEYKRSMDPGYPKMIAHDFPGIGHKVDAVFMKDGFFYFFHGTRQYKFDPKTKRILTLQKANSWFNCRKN

**Q.** `N.N.[Cl][Pt][Cl]` [Cisplatin, cisplatin] was tested. Which IC50 [1] did it give?
**A.** 4.2 ± 0.2 µM

**Q.** What about the IC50 [2] of the same compound?
**A.** > 100 µM

**Q.** What about the IC50 [3] of the same compound?
**A.** > 100 µM

**Q.** What about the “% inhibition meprin β in pilot screen” value [4] of the same compound?
**A.** negative inhibition values

**Q.** And the “meprin β LOPAC pilot screen outcome” value ([4]; hit cutoff 25% inhibition)?
**A.** selective hits

**Q.** And the IC50 [5]?
**A.** 5.1 ± 0.6 µM

**Q.** What about the “meprin β dose response behaviour” value [6] of the same compound?
**A.** dose dependent negative inhibition

**Q.** And the IC50 [7]?
**A.** 13.9 ± 2.1 µM

**Q.** And the IC50 [8]?
**A.** 5.1 ± 0.4 µM

**Q.** And the IC50 [9]?
**A.** 5.1 ± 0.5 µM
